Converted amounts (≈) assume the structure as drawn. Read-outs that look alike come from different tables or passages of the source.
What was measured:
EcFtsZ = EcFtsZ (Escherichia coli, UniProt P0A9A6); type: biochemical; conditions: for Inhibition of EcFtsZ GTPase activity with detergent: 0.01% Triton X-100; for Inhibition of EcFtsZ GTPase activity at increasing FtsZ concentrations: increasing protein concentration
BsFtsZ [1] = molecular target: T1, BsFtsZ (Bacillus subtilis, UniProt P17865); experiment: Enzyme-coupled GTPase assay, BsFtsZ; type: biochemical; conditions: for Inhibition of BsFtsZ GTPase activity: absence of Triton X-100; for Inhibition of BsFtsZ GTPase activity with detergent: 0.01% Triton X-100; for Inhibition of BsFtsZ GTPase activity at increasing FtsZ concentrations: increasing protein concentration
FtsZ [2] = conditions: cited from earlier work
BsFtsZ [3] = molecular target: T1, BsFtsZ; experiment: Malachite green GTPase assay, BsFtsZ; type: biochemical; conditions: concentrations up to 100 μM
SaFtsZ = SaFtsZ (Staphylococcus aureus, UniProt P0A031); experiment: GTPase assay, SaFtsZ; type: biochemical
How it was run: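 Recombinant S. aureus FtsZ (pET11a, E. coli C41(DE3), IPTG 30 °C 5 h) purified by ammonium sulfate and anion exchange; BCA concentration divided by 0.75. 10 μM FtsZ with inhibitor in DMSO, pH 6.5 MES/Mg(OAc)2/KOAc, preincubated 5 min, then GTP added. Coupled: PK/LDH, PEP, NADH, A340 over time at ~25 °C. Malachite green: 30 °C, EDTA-quenched time points, A630 against phosphate standards.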

B. subtilis strain 168 = experiment: Antimicrobial activity; type: cell-based, Bacillus subtilis
FtsZ [4] = experiment: Malachite green GTPase assay under approximate Merck viriditoxin conditions; type: biochemical; conditions: up to 128 μM; 50 mM Tris, 34 mM KCl, 0.75 mM Mg(OAc)2, 2.5 mM CaCl2, 50 μg/mL DEAE-Dextran, 37 °C
[5] = Chemical stability on storage; type: physicochemical; conditions: degrades if not stored free of solvent and at low temperature
tubulin = conditions: berberine even at high concentration (100 μM); cited from earlier work
Dnm1 = molecular target: T2, Dnm1 (Saccharomyces cerevisiae, UniProt P54861); experiment: GTPase activity of the eukaryotic GTPase Dnm1; type: biochemical
T2 sequence (P54861 1-757): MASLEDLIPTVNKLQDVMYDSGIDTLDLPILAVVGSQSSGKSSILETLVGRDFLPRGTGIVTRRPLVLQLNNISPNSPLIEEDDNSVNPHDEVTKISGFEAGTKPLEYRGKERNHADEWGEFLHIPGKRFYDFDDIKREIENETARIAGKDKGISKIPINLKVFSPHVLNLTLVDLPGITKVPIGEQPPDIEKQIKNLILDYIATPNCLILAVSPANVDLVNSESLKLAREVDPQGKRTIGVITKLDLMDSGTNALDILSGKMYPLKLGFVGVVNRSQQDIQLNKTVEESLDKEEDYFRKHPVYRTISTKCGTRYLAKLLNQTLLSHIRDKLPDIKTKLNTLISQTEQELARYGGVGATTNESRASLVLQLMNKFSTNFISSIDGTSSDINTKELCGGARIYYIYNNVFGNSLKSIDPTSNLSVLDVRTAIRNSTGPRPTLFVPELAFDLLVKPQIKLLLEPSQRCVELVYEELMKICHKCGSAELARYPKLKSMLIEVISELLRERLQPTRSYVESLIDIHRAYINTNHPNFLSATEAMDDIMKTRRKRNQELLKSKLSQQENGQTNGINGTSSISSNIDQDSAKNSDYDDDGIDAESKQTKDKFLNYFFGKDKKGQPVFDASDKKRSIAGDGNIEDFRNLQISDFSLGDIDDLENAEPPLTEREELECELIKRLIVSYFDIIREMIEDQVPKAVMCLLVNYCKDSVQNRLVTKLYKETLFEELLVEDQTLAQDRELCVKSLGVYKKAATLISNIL

[6] = standard conditions, up to 200 μM

T1 sequence (P17865 whole entry): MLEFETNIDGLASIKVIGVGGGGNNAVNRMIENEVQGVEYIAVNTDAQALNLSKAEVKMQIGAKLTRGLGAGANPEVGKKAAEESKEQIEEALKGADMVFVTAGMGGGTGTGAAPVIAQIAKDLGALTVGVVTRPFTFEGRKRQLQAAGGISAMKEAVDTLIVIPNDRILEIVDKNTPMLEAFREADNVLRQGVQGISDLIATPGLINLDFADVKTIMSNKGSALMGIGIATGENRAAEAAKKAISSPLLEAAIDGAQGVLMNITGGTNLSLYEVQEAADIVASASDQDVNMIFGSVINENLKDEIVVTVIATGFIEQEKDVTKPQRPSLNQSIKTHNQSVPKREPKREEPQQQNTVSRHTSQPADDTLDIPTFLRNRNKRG
Chain of EcFtsZ (P0A9A6 whole entry): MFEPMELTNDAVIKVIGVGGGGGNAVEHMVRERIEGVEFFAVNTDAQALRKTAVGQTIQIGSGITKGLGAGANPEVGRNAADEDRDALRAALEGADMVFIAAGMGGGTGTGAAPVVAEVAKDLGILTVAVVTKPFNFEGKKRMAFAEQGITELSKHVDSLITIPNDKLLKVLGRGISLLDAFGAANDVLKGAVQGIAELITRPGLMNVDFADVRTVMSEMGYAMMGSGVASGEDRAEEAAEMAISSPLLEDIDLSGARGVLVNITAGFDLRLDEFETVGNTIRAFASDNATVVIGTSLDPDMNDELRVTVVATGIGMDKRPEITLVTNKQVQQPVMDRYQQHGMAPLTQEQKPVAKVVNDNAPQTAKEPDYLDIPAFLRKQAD
Chain of SaFtsZ (P0A031 whole entry): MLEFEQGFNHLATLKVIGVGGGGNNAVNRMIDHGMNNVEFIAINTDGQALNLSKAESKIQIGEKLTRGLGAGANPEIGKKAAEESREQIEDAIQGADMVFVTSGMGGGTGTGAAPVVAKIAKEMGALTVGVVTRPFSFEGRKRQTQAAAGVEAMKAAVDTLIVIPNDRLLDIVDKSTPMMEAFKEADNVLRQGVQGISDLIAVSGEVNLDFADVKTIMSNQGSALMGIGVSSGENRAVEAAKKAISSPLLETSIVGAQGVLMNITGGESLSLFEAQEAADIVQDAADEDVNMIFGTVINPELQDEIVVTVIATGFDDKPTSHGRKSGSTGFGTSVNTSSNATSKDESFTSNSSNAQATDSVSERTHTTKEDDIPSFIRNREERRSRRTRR

O=C1CC(c2ccc(O)cc2)Oc2c(Cc3ccccc3O)c(O)c(Cc3ccccc3O)c(O)c21 (stereo not shown) [4′-hydroxydichamanetin]
Inhibition of EcFtsZ GTPase activity (EcFtsZ): exhibited the published activity | Inhibition of BsFtsZ GTPase activity (BsFtsZ [1]): exhibited the published activity

COc1nc2c(=O)[nH]c(N)nc2n1[C@@H]1O[C@H](COP(=O)(O)OP(=O)(O)OP(=O)(O)O)[C@@H](O)[C@H]1O [8-methoxy GTP]
Concentration at which the GTPase activity of FtsZ is inhibited (FtsZ [2]): 15 µM

O=C1C[C@@H](c2ccccc2)Oc2c(Cc3ccccc3O)c(O)c(Cc3ccccc3O)c(O)c21 [Dichamanetin]
Reported activity (FtsZ inhibition) (FtsZ [2]): 12.5 µM

NC(=O)c1c(F)ccc(OCc2nc3cc(Cl)cnc3s2)c1F [PC190723]
Inhibition of BsFtsZ, enzyme-coupled assay (BsFtsZ [1]; concentrations up to 100 μM): no inhibition | Inhibition of BsFtsZ, malachite green assay (BsFtsZ [3]): no inhibition | Inhibition of SaFtsZ GTPase activity (SaFtsZ): no inhibition | Change of SaFtsZ GTPase activity (SaFtsZ; basal activity ~0.5 GTP/FtsZ/min): dose-dependent and reproducible increase in activity | MIC (B. subtilis strain 168): 1 µM (≈ 0.356 µg/mL)

COC(=O)CC1Cc2cc3cc(OC)c(-c4c(OC)cc5cc6c(c(O)c5c4O)C(=O)OC(CC(=O)OC)C6)c(O)c3c(O)c2C(=O)O1 (stereo not shown) [Viriditoxin, viriditoxin]
Inhibition of E. coli FtsZ (EcFtsZ; [6]): no inhibition | Inhibition of B. subtilis FtsZ (BsFtsZ [1]; [6]): no inhibition | Inhibition of FtsZ GTPase under Merck conditions (FtsZ [4]): no inhibition | Chemical stability [5]: chemically unstable | IC50 (FtsZ [2]; read-out: Reported IC50 (FtsZ)): 10 µM

COc1ccc2cc3[n+](cc2c1OC)CCc1cc2c(cc1-3)OCO2 [berberine]
Inhibition of tubulin assembly (tubulin): does not do so

C[n+]1cc2c3c(ccc2c2ccc4cc5c(cc4c21)OCO5)OCO3 [sanguinarine]
Inhibition of tubulin assembly (tubulin): inhibit tubulin assembly

CC(C)c1c(O)ccc2c1CC[C@H]1C(C)(C)CCC[C@]21C [totarol]
Inhibition of EcFtsZ GTPase activity with detergent (EcFtsZ): vanished | Inhibition of EcFtsZ GTPase activity (EcFtsZ; absence of Triton X-100): reproduce the IC50 | Inhibition of EcFtsZ GTPase activity at increasing FtsZ concentrations (EcFtsZ): decreased nearly to the point of having no effect | Inhibition of BsFtsZ GTPase activity with detergent (BsFtsZ [1]): vanished | Inhibition of BsFtsZ GTPase activity (BsFtsZ [1]): reproduce the IC50 | Inhibition of BsFtsZ GTPase activity at increasing FtsZ concentrations (BsFtsZ [1]): decreased nearly to the point of having no effect | Dnm1 GTPase activity on addition of detergent (Dnm1; 0.01% Triton X-100): completely restored | Effect on Dnm1 GTPase activity (Dnm1; micromolar concentrations, no detergent): significant reduction

Oc1ccc(Cl)cc1Cc1cc(Cl)cc(Cc2cc(Cl)ccc2O)c1O [zantrin Z1]
Inhibition of EcFtsZ GTPase activity (EcFtsZ; absence of Triton X-100): exhibited the published activity | Inhibition of BsFtsZ GTPase activity (BsFtsZ [1]): exhibited the published activity

Zantrin Z3
Inhibition of EcFtsZ GTPase activity with detergent (EcFtsZ): maintained | Inhibition of EcFtsZ GTPase activity at increasing FtsZ concentrations (EcFtsZ): maintained | IC50 (EcFtsZ; read-out: IC50 for inhibition of EcFtsZ GTPase activity, no Triton X-100): 20 µM | Inhibition of BsFtsZ GTPase activity with detergent (BsFtsZ [1]): maintained | Inhibition of BsFtsZ GTPase activity at increasing FtsZ concentrations (BsFtsZ [1]): maintained

Reference: publication PMC3514448 (ACS chemical biology, 2012)
